{"data": "Experimental data pooled from the literature", "EGFR": "Epidermal growth factor receptor (EGFR, Homo sapiens, UniProt P00533)", "EGFR A750P/del747-749": "Epidermal growth factor receptor (EGFR, Homo sapiens, UniProt P00533, A750P/del747-749)", "EGFR L858R/T790M": "Epidermal growth factor receptor (EGFR, Homo sapiens, UniProt P00533, L858R/T790M)", "EGFR G719C": "Epidermal growth factor receptor (EGFR, Homo sapiens, UniProt P00533, G719C)", "EGFR L858R": "Epidermal growth factor receptor (EGFR, Homo sapiens, UniProt P00533, L858R)", "EGFR L861Q": "Epidermal growth factor receptor (EGFR, Homo sapiens, UniProt P00533, L861Q)", "EGFR del746-750": "Epidermal growth factor receptor (EGFR, Homo sapiens, UniProt P00533, del746-750)", "EGFR del752-759": "Epidermal growth factor receptor (EGFR, Homo sapiens, UniProt P00533, del752-759)", "EGFR T790M": "Epidermal growth factor receptor (EGFR, Homo sapiens, UniProt P00533, T790M)", "EGFR del747-750/T751S": "Epidermal growth factor receptor (EGFR, Homo sapiens, UniProt P00533, del747-750/T751S)", "EGFR del747-752/P753S": "Epidermal growth factor receptor (EGFR, Homo sapiens, UniProt P00533, del747-752/P753S)", "note": "Protocols differ between the studies behind these lines."}
{"SMILES": "CC1CCCN1c1nccc(-c2cnn3ncccc23)n1 (stereo not drawn)", "target": "EGFR", "assay": "binding", "conditions": "1 µM", "remaining binding [%]": 100}
{"SMILES": "O=C(c1ccc(Nc2ncc(Cl)c(-c3ccc(Cl)s3)n2)cc1)N1CCC(N2CCCC2)CC1", "target": "EGFR A750P/del747-749", "assay": "binding, competition with immobilised ligand", "conditions": "1 µM", "remaining binding [%]": 72}
{"SMILES": "O=C(NC1CCC1)c1ccc2nc(-c3cccc(NS(=O)(=O)NCCN4CCCCC4)c3)cn2c1", "target": "EGFR A750P/del747-749", "assay": "cell-free assay, competition with immobilised ligand", "conditions": "10 µM", "remaining binding [%]": 100}
{"SMILES": "C[C@H]1CCN(c2nccc(-c3cnn4ncccc34)n2)C1", "target": "EGFR", "assay": "binding", "conditions": "1 µM", "remaining binding [%]": 100}
{"SMILES": "O=C(NCCCC1CCCCC1)c1ccc(CNC(=O)c2cnn(-c3ccccc3)c2C(F)(F)F)cc1", "target": "EGFR L858R/T790M", "assay": "cell-free assay, competition with immobilised ligand", "conditions": "0.1 µM", "remaining binding [%]": 95}
{"SMILES": "CN1CCN(c2ccc(Nc3nccc(-c4ccccc4)n3)cc2C(F)(F)F)CC1", "target": "EGFR G719C", "assay": "binding", "conditions": "10 µM", "remaining binding [%]": 64}
{"SMILES": "N#Cc1ccccc1CSc1nnc2c(n1)[nH]c1ccccc12", "target": "EGFR L858R", "assay": "binding, competition with immobilised ligand", "conditions": "10 µM", "remaining binding [%]": 100}
{"SMILES": "O=C1CCc2cc(Nc3cc(OC4CCOCC4)c([N+](=O)[O-])cc3Cl)ccc2N1", "target": "EGFR L861Q", "assay": "cell-free assay, competition with immobilised ligand", "conditions": "1 µM", "remaining binding [%]": 100}
{"SMILES": "N[C@H]1CCN(c2nccc(-c3cnn4ncccc34)n2)C1", "target": "EGFR del746-750", "assay": "binding", "conditions": "1 µM", "remaining binding [%]": 98}
{"SMILES": "NS(=O)(=O)c1cc(NC(=O)Cc2ccccc2)ccc1Oc1cccc(Cl)c1", "target": "Epidermal growth factor receptor (EGFR, Homo sapiens, UniProt P00533, G719S)", "assay": "cell-free assay, competition with immobilised ligand", "conditions": "1 µM", "remaining binding [%]": 74}
{"SMILES": "CN(C)c1nccc(-c2cnc3ncccn23)n1", "target": "EGFR del752-759", "assay": "binding", "conditions": "1 µM", "remaining binding [%]": 100}
{"SMILES": "COc1ncc2cc3ccccc3nc2c1C#N", "target": "EGFR T790M", "assay": "cell-free assay, competition with immobilised ligand", "conditions": "5 µM", "remaining binding [%]": 100}
{"SMILES": "O=C(NCCCN1CCOCC1)c1ccc(Nc2nccc(-c3cc4ccccc4s3)n2)cc1", "target": "EGFR", "assay": "binding, competition with immobilised ligand", "conditions": "1 µM", "remaining binding [%]": 87}
{"SMILES": "Cc1cnn2ncc(-c3ccnc(N(C)C)n3)c2c1", "target": "EGFR G719C", "assay": "binding", "conditions": "1 µM", "remaining binding [%]": 100}
{"SMILES": "CC(C)(C)c1ccc(-c2nc(CBr)nn2-c2cccc(O)c2)cc1", "target": "EGFR", "assay": "cell-free assay, competition with immobilised ligand", "conditions": "10 µM", "remaining binding [%]": 85}
{"SMILES": "Nc1ncc2c(n1)-c1c([nH]c3ccc(C#CC4CC4)cc13)CCCC2", "target": "EGFR L861Q", "assay": "binding, competition with immobilised ligand", "conditions": "1 µM", "remaining binding [%]": 92}
{"SMILES": "O=C(c1ccc(Nc2nccc(-c3cc4ccccc4s3)n2)cc1)N1CCC(N2CCCC2)CC1", "target": "EGFR del747-750/T751S", "assay": "binding, competition with immobilised ligand", "conditions": "1 µM", "remaining binding [%]": 82}
{"SMILES": "CN(C)c1nccc(-c2cnn3ncccc23)n1", "target": "EGFR T790M", "assay": "binding", "conditions": "1 µM", "remaining binding [%]": 100}
{"SMILES": "CCN1CCN(Cc2ccc(C(=O)Nc3ccc(C)c(Oc4ccc5c(c4)CC(=O)N5)c3)cc2C(F)(F)F)CC1", "target": "EGFR L861Q", "assay": "binding, competition with immobilised ligand", "conditions": "1 µM", "remaining binding [%]": 77}
{"SMILES": "COc1cnc(Nc2cccc(S(N)(=O)=O)c2)nc1N1CCN(c2ccccc2)CC1", "target": "EGFR del747-752/P753S", "assay": "binding, competition with immobilised ligand", "conditions": "1 µM", "remaining binding [%]": 85}
{"SMILES": "CN(C)C(=O)Cn1cc(-c2nc([C@@](C)(c3ccc(-c4cnc(N)nc4)cc3)C3CC3)no2)cn1", "target": "EGFR", "assay": "cell-free assay, competition with immobilised ligand", "conditions": "1 µM", "remaining binding [%]": 93}
{"SMILES": "Cc1c(-c2ccccc2)oc2c(C(=O)OCCN3CCCCC3)cccc2c1=O", "target": "EGFR", "assay": "cell-free assay, competition with immobilised ligand", "conditions": "0.1 µM", "remaining binding [%]": 100}
{"SMILES": "O=C(Nc1c[nH]nc1C(=O)NC1CCNCC1)c1cc(F)cc(F)c1", "target": "EGFR del752-759", "assay": "binding, competition with immobilised ligand", "conditions": "1 µM", "remaining binding [%]": 100}
{"SMILES": "c1cncc(-c2cccc(Nc3nccc(NC4CCCCC4)n3)c2)c1", "target": "EGFR G719C", "assay": "binding, competition with immobilised ligand", "conditions": "10 µM", "remaining binding [%]": 70}
{"SMILES": "CC(=O)N1CCC(c2ccc(C(=O)NC(=N)N)cc2C(F)(F)F)CC1", "target": "EGFR del747-750/T751S", "assay": "cell-free assay, competition with immobilised ligand", "conditions": "1 µM", "remaining binding [%]": 100}
{"SMILES": "CN1CCN(c2ccc(Nc3nccc(-c4cccc([N+](=O)[O-])c4)n3)cc2C(F)(F)F)CC1", "target": "EGFR L858R", "assay": "binding", "conditions": "10 µM", "remaining binding [%]": 72}
{"SMILES": "CNC(=O)[C@@H]1CC[C@@H](n2c(-c3ccc4cnccc4c3)nc3ccc(C(=O)NCc4cccc(C(N)=O)c4)cc32)C1", "target": "EGFR L858R", "assay": "binding, competition with immobilised ligand", "conditions": "1 µM", "remaining binding [%]": 100}
{"SMILES": "O=C(c1ccc(Nc2ncc(Cl)c(-c3cc4ccccc4s3)n2)cc1)N1CCC(N2CCCC2)CC1", "target": "EGFR L858R/T790M", "assay": "binding, competition with immobilised ligand", "conditions": "1 µM", "remaining binding [%]": 64}
{"SMILES": "COc1cnc(Nc2cccc(S(N)(=O)=O)c2)nc1N1CCN(c2ccccc2)C(=O)C1", "target": "EGFR G719C", "assay": "binding, competition with immobilised ligand", "conditions": "1 µM", "remaining binding [%]": 100}
{"SMILES": "CN([C@@H]1CCc2c(CC(=O)O)c3ccccc3n2C1)S(=O)(=O)c1ccc(F)cc1", "target": "EGFR A750P/del747-749", "assay": "cell-free assay, competition with immobilised ligand", "conditions": "1 µM", "remaining binding [%]": 100}
{"SMILES": "COc1ccnn2ncc(-c3ccnc(N(C)C)n3)c12", "target": "EGFR L861Q", "assay": "binding", "conditions": "1 µM", "remaining binding [%]": 97}
{"SMILES": "Cc1cnc(Nc2ccc(C(=O)N3CCC(N4CCCC4)CC3)cc2)nc1-c1cc2ccccc2s1", "target": "EGFR T790M", "assay": "binding, competition with immobilised ligand", "conditions": "1 µM", "remaining binding [%]": 56}
{"SMILES": "NS(=O)(=O)c1cc(NC(=O)C2(c3ccccc3Cl)CC2)ccc1Oc1cccc(Cl)c1", "target": "EGFR del747-752/P753S", "assay": "cell-free assay, competition with immobilised ligand", "conditions": "1 µM", "remaining binding [%]": 57}
{"SMILES": "O=C(NCCCN1CCOCC1)c1ccc(Nc2ncc(Cl)c(-c3ccc(Cl)s3)n2)cc1", "target": "EGFR del746-750", "assay": "binding, competition with immobilised ligand", "conditions": "1 µM", "remaining binding [%]": 92}
{"SMILES": "CCOCCn1cc(C(=O)Nc2ccc(-n3nc(-c4cccnc4)cc3C(F)(F)F)cn2)ccc1=O", "target": "EGFR A750P/del747-749", "assay": "cell-free assay, competition with immobilised ligand", "conditions": "1 µM", "remaining binding [%]": 96}
{"SMILES": "O=C(NCC1CCOCC1)c1n[nH]cc1NC(=O)c1c(F)cccc1F", "target": "EGFR A750P/del747-749", "assay": "binding, competition with immobilised ligand", "conditions": "1 µM", "remaining binding [%]": 96}
